# IDE act – human IDE activators in live cells, primary screen, fluorescence polarization, HEK cells, FAbeta-B substrate; Insulin-degrading enzyme (Homo sapiens), P14735; FAbeta-B cleavage; 0% vehicle, 100% cell-free pure enzyme wells; activation, % at 5.96 µM; 340,000 compounds, 0.073% hits;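 active = activation above the mean of all tested compounds plus 3 SD, set per screening campaign, cut at about 17% in these data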
# TPT1 inh – Candida albicans TPT1 enzyme inhibitors, primary screen, biochemical, fluorescence polarization; 300,000 compounds, 0.81% hits; recombinant caTPT1, FP RNA substrate dephosphorylation; inhibition, % at 5 µM; AID 1962, 2009;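 active = inhibition above the mean of all tested compounds plus 3 SD, set per screening campaign, cut at about 24% in these data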;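 note: plate controls were DMSO alone for no effect and ferristatin control at 100 nM for full effect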
# HNF4A DNA FP – change in binding of human HNF4A to DNA, primary screen, biochemical, fluorescence polarization, FITC-DNA; Hepatocyte nuclear factor 4-alpha (Homo sapiens), P41235; 1 h; activity change, % at 10 µM; 360,000 compounds, 0.3% hits; in the data active = activity change above about 30%, passing the limit was not always enough
# Target sequence (P41235 whole entry, looked up): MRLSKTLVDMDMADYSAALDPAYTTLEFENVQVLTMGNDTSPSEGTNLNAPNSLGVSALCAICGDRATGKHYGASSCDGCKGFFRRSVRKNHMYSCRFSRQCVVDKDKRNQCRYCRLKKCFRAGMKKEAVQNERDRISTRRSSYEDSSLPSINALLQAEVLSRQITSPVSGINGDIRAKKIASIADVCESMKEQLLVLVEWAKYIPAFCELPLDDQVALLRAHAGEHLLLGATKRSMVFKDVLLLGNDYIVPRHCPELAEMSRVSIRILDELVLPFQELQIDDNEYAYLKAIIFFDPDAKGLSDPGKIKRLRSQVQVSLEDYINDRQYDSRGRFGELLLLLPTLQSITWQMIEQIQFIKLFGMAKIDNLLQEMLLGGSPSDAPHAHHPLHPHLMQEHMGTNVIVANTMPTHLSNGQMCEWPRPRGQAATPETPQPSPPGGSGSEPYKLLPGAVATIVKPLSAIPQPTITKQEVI
# CSN deneddyl inh – inhibitors of CSN-mediated cullin deneddylation, primary screen, biochemical, fluorescence polarization, uHTS | COP9 signalosome complex subunit 5 (Homo sapiens), Q92905 | Purified CSN, SCF-Nedd8-OG deneddylation | 360,000 compounds, 0.38% hits | inhibition, % at 12.5 µM | AID 651999, 2013;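 active = pattern-corrected inhibition above about 35%, with an unprinted fluorescence ratio check between 0.5 and 1.5, limit read from the data, passing the limit was not always enough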;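 note: 0% = enzyme with substrate and 100% = substrate without enzyme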
#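 Assay system: purified human Csn5 enzyme expressed in HEK293T cells; measure: % inhibition; also added: SCFSkp2-Nedd8OG substrate at 10 nM final; technique: fluorescence polarization; times: reaction 90 min, room temperature; medium: Tris buffer pH 7.5, NaCl, DTT, Tween-20, trehalose, ovalbumin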
# IDE cell inh – human IDE inhibitors in live cells, primary screen, fluorescence polarization, HEK cells, FAbetaB substrate | Insulin-degrading enzyme (Homo sapiens), P14735 | FAbetaB cleavage | inhibition, % at 5.59 µM | 320,000 compounds, 0.41% hits | AID 434962, 2010;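 active = percent inhibition above the average of all tested compounds plus 3 SD, set per screening campaign, cut at about 16% in these data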;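 note: IDE supplied by intact live HEK cells; FP after avidin binding of uncleaved biotin substrate so inhibition keeps polarization high; 0% = DMSO wells and 100% = 60 µM reference IDE inhibitor Ii1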
# Rpn11 block – Rpn11 (PSMD14) deubiquitinase inhibitors, primary screen, biochemical, fluorescence polarization, uHTS; human 26S proteasome, Ub4-pepOG fluorescence polarization; 20S core pre-blocked with epoxomicin; 360,000 compounds, 0.59% hits; calls only at 20 µM; AID 588493, 2011; 26S proteasome non-ATPase regulatory subunit 14 (Homo sapiens), O00487;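 active = inhibition at 20 µM, scaled to each plate's controls, above about 33%, limit read from the data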
# * hit, by the source's call; i = inactive; · = no result given; + = active, no number. This is a sample that favours compounds with a hit; in the whole collection about 1.7% have one here.
SMILES,IDE act,TPT1 inh,HNF4A DNA FP,CSN deneddyl inh,IDE cell inh,Rpn11 block
CSc1cccc(CN2CCC(CCC(=O)NC3CC3)CC2)c1,6.3,-0.9,-4.2,1.9,2.5,i
O=C(COC(=O)c1ccc(S(=O)(=O)NCc2ccco2)cc1)Nc1ccccc1,5.0,·,1.9,36.9*,·,i
Cc1ccc(S(=O)(=O)/N=C/c2cc(Br)ccc2O)cc1,23.3*,-1.5,-3.6,1.9,4.0,i
Cc1ccc(C(C)(C)NC(=O)C2CCC(=O)N(C3CCCCCC3)C2)cc1 (configuration not stated),1.1,-2.4,-0.1,3.7,0.6,i
O=C(N/N=C\c1cn(-c2ccccc2)nc1-c1ccccc1)c1ccc2c(c1)OCO2,0.2,-1.4,0.3,5.7,4.0,i
CCCCCN1C(=O)/C(=C/c2c(N3CCc4ccccc4C3)nc3ccccn3c2=O)SC1=S,2.5,81.7*,97.6,64.0,3.0,·
CN1C(=O)c2ccccc2NC(=O)[C@]12O[C@@H]2c1cccc(O)c1,1.5,24.1*,-7.5,13.4,-1.6,i
N#Cc1c(-c2cccc(Br)c2)cc(-c2ccco2)[nH]c1=O,-2.0,4.2,-9.1,35.7*,4.4,i
Cn1cccc1/C=C1\SC(=O)N(c2ccccc2)C1=O,-1.2,23.9,2.7,43.3*,-2.6,i
Cc1csc(SCC(=O)Nc2cccc(C)c2C)n1,0.4,·,-2.0,0.9,1.7,i
COc1ccc(C2(c3ccc(OC)cc3)NC(=O)N(CC(=O)Nc3ccc(N4CCOCC4)cc3)C2=O)cc1,0.5,3.5,0.5,-0.4,-0.7,i
Cc1ccc2nc(N3C(=O)C(O)=C(C(=O)c4cc5ccccc5o4)C3c3cccs3)sc2c1 (configuration not stated),3.6,1.8,10.3,7.7,2.3,+
O=C(/C=C/c1cn(-c2ccccc2)nc1-c1cccc(Cl)c1)N1CCN(c2ccccn2)CC1,-6.2,-4.0,1.7,153.4*,4.6,i
Cc1ccc(SC[C@H](CC(C)C)N2CCN(C)CCC2=O)cc1,0.7,·,0.4,1.3,·,i
CCOc1ccc(Nc2ccc([N+](=O)[O-])c3nonc23)cc1,-1.0,2.2,12.4,4.2,-0.8,i
Cc1cc(C(=O)NN)c2cc(Br)ccc2n1,-2.8,1.4,3.9,-2.3,0.1,i
COC(=O)c1ccc2nc(NC(=O)CCS(=O)(=O)c3ccccc3)sc2c1,0.0,-2.1,5.6,-1.7,-1.1,i
COc1ccccc1CN(C)C(=O)c1ccc(S(=O)(=O)NCc2ccco2)cc1,0.0,·,0.8,-6.2,1.2,i
S=c1[nH]cnc2sc(-c3ccccc3)cc12,-17.1,-2.1,1.2,-1.1,19.0*,i
CN1CCN(NC(=O)c2cn(-c3ccccc3)nc2-c2cccc(Br)c2)CC1,3.2,-5.6,46.0*,-1.1,-0.3,i
COc1ccc(CN2CC[C@@H]3CN(C(C)=O)[C@H](c4ccccc4Br)C[C@@H]32)cc1,·,·,1.2,160.8*,·,i
O=C(COc1ccc(/C=N/NC(=O)c2ccccc2O)cc1)Nc1ccc([N+](=O)[O-])cc1,1.2,0.6,-4.1,42.8*,-2.3,i
Cc1ccccc1Cn1c(=N)n(CC(O)c2ccco2)c2ccccc21 (configuration not stated),2.0,15.9,0.3,-1.6,3.6,i
CCCCOc1cccc(C(=O)N(Cc2ccco2)C2CCS(=O)(=O)C2)c1 (configuration not stated),6.2,-0.2,0.7,-2.5,3.1,i
O=C1NC[C@H](c2ccccc2)N(CCC23CC4CC(CC(C4)C2)C3)C1=O,5.7,-0.2,5.1,74.4*,1.4,i
CC(C)(C)c1ccc(OCCC(=O)OCC(=O)N2c3ccccc3NC(=O)C2(C)C)cc1,2.6,-1.6,-3.3,3.7,2.5,i
